{"source": "ChEMBL document CHEMBL2069205", "about": "(Bioorg Med Chem Lett, 2012)", "key": {"[1]": {"target": "T1, Potassium voltage-gated channel subfamily KQT member 1 (Homo sapiens, UniProt P51787)", "T1 sequence (P51787 whole entry)": "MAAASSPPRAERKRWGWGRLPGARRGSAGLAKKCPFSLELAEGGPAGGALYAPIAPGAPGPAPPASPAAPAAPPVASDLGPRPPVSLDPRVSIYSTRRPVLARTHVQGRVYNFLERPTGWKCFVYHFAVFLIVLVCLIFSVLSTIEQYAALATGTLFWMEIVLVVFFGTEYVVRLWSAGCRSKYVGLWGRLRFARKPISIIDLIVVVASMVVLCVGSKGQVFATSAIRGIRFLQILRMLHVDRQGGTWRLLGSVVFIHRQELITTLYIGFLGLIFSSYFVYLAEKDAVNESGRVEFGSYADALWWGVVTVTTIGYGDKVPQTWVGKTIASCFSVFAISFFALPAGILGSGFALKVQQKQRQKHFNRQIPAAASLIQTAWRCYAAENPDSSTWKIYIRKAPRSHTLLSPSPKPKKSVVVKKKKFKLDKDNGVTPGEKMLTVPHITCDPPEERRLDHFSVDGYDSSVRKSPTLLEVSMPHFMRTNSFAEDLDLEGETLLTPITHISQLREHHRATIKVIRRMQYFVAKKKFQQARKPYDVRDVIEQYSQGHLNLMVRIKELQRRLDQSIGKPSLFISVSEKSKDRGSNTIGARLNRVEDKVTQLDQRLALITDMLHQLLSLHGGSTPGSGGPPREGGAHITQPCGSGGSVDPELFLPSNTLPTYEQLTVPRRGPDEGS", "assay": "Activation of Kv7.1 channel expressed in CHO cells assessed as depolarization-induced […] after 3 mins by patch clamp assay", "assay_type": "cell-based", "outline": "(§1)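 CHO cells stably expressing KCNQ1 were run by perforated (amphotericin B, 50 µg/ml) population patch clamp in pH 7.4 HEPES extracellular solution. Cells were held at −80 mV and stepped to +40 mV for 2000 ms. Current at the end of the step was taken before and after 3 min of compound, as percent change. Wells needed >30 MΩ seal and 0.6–0.8 nA minimum current. EC50s came from 8-point, threefold dilutions in duplicate.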"}, "[2]": {"target": "T1, Potassium voltage-gated channel subfamily KQT member 1", "assay": "Activation of Kv7.1 channel expressed in CHO cells assessed as depolarization-induced […] after 3 mins by patch clamp assay relative to control", "assay_type": "cell-based", "details": "0.05 h, read-out: %max; call rule not given here", "outline": "as §1"}, "[3]": {"assay": "Intrinsic clearance in human liver microsomes", "assay_type": "ADME, Microsome", "details": "read-out: CLH", "outline": "(§2)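 Intrinsic clearance was measured in hepatic microsomes, and the data were used to predict hepatic clearance (CL_HEP).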"}, "[4]": {"assay": "Intrinsic clearance in rat liver microsomes", "assay_type": "ADME, Microsome", "details": "read-out: CLH", "outline": "as §2"}, "Liver microsomes [5]": {"tested_on": "Liver microsomes", "assay": "Drug metabolism in human liver microsomes assessed as methoxy-O-demethylation by mass spectrophotometry", "assay_type": "ADME, Microsome", "outline": "(§3)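 In vitro biotransformation in liver microsomes was examined, with primary metabolic pathways identified by mass spectrometry.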"}, "[6]": {"target": "Cannabinoid receptor 1 (Homo sapiens) (UniProt P21554)", "sequence (P21554 whole entry)": "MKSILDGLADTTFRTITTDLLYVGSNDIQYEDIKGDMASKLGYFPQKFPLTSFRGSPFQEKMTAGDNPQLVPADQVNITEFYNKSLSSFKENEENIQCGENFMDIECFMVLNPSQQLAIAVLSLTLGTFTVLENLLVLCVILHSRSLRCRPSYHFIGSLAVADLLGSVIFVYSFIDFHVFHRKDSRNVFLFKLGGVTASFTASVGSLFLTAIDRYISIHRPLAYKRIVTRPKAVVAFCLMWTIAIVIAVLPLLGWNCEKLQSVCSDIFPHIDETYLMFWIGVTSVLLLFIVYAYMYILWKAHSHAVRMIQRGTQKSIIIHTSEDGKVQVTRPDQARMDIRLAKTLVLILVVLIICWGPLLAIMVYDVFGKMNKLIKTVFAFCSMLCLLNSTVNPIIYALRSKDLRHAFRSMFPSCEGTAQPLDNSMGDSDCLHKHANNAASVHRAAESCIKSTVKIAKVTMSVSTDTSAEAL", "assay": "Inhibition of human CB1 receptor at 10 uM", "outline": "(§4)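 The Lead Profiling binding panel (68 GPCRs, ion channels and transporters) was run at a single point, reading percent inhibition.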"}, "Liver microsomes [7]": {"tested_on": "Liver microsomes", "assay": "Drug metabolism in rat liver microsomes assessed as methoxy-O-demethylation by mass spectrophotometry", "assay_type": "ADME, Microsome", "outline": "as §3"}, "[8]": {"target": "Potassium voltage-gated channel subfamily KQT member 2 (Homo sapiens, UniProt O43526)", "sequence (O43526 whole entry)": "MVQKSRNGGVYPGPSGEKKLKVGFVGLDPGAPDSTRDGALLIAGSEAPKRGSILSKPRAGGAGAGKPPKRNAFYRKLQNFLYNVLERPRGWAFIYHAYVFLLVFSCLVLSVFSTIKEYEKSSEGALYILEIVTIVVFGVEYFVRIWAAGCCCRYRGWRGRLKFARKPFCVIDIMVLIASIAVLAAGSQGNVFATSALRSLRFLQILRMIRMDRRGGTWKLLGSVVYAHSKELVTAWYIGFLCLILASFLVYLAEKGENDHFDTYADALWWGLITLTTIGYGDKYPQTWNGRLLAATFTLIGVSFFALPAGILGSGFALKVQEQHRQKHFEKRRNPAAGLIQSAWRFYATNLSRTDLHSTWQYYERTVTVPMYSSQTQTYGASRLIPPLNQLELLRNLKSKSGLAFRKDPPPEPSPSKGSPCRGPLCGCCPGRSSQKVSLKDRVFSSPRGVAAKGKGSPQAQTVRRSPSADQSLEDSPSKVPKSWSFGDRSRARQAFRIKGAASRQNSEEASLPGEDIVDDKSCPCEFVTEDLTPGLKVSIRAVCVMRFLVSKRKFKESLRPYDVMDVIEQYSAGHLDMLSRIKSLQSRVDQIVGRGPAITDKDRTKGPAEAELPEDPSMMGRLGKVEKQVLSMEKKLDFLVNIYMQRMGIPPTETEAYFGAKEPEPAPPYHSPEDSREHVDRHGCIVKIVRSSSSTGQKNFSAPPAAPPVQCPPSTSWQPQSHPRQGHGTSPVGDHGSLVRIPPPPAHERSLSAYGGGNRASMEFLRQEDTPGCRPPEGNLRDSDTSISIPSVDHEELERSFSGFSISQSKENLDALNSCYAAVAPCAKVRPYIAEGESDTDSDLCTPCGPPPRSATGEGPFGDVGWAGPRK", "assay": "Activation of KCNQ2 channel expressed in CHO cells assessed as depolarization-induced […] after 3 mins by patch clamp assay relative to control", "assay_type": "cell-based"}, "[9]": {"target": "T2, Adenosine receptor A3 (Homo sapiens) (UniProt P0DMS8)", "T2 sequence (whole entry)": "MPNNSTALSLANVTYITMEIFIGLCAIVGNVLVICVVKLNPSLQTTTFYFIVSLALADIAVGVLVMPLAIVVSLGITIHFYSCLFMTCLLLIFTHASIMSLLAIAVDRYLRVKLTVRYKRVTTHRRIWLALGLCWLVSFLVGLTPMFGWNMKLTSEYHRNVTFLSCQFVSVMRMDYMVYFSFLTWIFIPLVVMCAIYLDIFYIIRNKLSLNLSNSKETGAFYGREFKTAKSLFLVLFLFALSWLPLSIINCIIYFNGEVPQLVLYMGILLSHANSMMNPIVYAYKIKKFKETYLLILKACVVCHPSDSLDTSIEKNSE", "assay": "Inhibition of human adenosine A3 receptor at 10 uM", "outline": "as §4"}, "[10]": {"target": "T3, Potassium voltage-gated channel subfamily KQT member 4 (Homo sapiens, UniProt P56696)", "T3 sequence (P56696 whole entry)": "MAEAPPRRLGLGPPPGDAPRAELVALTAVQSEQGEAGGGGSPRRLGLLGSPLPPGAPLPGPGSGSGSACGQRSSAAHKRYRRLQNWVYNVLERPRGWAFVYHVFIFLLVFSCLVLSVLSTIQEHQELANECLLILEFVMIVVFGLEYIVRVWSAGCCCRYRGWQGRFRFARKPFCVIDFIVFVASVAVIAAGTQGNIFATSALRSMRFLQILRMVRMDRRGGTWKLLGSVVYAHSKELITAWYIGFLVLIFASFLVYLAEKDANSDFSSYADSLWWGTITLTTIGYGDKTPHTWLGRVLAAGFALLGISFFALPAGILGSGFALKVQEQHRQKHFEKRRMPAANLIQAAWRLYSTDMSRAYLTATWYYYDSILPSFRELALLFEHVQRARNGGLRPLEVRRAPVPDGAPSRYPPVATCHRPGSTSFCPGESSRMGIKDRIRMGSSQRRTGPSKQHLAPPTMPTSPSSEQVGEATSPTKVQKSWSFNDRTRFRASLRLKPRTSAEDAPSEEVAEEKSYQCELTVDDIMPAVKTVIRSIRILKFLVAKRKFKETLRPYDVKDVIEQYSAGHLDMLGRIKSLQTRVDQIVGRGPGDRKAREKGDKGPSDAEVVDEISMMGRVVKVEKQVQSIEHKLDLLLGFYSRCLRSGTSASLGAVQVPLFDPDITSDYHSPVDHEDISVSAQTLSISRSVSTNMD", "assay": "Activation of KCNQ4 channel expressed in CHO cells assessed as depolarization-induced […] after 3 mins by patch clamp assay relative to control", "assay_type": "cell-based", "outline": "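KCNQ4-expressing CHO cells were measured on the same perforated population patch-clamp platform. Cells were held at −70 mV and depolarized to +40 mV, with step current measured at +40 mV before and after 3 min of compound. Effect was calculated as percent change from the pre-compound current in the same well. The 8-point, threefold concentration series was run in duplicate.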"}, "[11]": {"target": "Sodium-dependent dopamine transporter (Homo sapiens) (UniProt Q01959)", "sequence (Q01959 whole entry)": "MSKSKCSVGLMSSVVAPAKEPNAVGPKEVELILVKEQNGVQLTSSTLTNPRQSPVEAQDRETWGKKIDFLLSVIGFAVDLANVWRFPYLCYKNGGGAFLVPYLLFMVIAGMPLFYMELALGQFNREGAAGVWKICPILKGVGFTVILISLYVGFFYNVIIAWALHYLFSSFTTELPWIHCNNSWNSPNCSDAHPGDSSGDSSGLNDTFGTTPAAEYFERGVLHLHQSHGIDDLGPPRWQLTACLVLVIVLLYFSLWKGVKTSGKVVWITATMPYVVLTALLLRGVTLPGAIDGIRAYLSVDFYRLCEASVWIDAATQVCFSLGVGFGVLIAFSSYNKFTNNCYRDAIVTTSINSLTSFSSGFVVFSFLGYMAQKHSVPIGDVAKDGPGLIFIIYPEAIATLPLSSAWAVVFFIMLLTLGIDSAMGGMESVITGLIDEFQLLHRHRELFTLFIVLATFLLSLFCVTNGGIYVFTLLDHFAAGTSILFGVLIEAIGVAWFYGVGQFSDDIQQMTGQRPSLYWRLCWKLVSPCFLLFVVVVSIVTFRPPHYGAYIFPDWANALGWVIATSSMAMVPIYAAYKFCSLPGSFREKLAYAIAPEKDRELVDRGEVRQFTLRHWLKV", "assay": "Inhibition of human DAT at 10 uM", "outline": "as §4"}, "Liver microsomes [12]": {"tested_on": "Liver microsomes", "assay": "Drug metabolism in rat liver microsomes assessed as tolyl-oxidation by mass spectrophotometry", "assay_type": "ADME, Microsome", "outline": "as §3"}, "[13]": {"target": "5-hydroxytryptamine receptor 2B (Homo sapiens) (UniProt P41595)", "sequence (P41595 whole entry)": "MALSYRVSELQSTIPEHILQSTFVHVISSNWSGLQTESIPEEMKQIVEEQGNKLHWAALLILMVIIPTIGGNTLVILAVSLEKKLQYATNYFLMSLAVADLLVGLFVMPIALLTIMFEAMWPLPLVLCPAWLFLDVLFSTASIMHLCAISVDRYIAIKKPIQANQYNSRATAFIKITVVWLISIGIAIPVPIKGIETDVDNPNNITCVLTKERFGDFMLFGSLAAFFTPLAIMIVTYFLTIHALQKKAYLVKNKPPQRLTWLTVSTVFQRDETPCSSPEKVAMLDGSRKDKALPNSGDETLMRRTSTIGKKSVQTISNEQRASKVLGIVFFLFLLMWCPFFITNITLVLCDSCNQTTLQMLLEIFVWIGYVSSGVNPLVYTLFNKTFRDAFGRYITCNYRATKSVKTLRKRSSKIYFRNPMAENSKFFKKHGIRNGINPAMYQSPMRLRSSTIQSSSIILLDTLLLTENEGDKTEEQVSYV", "assay": "Inhibition of human 5HT2B receptor at 10 uM", "outline": "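Commercial lead-profiling binding panel of up to 68 GPCRs, ion channels and transporters; percent inhibition measured at a single concentration of 10 µM.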"}, "Plasma [14]": {"tested_on": "Plasma", "assay": "Fraction unbound in human plasma", "assay_type": "ADME, cell-free", "outline": "(§5)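 Plasma protein binding was measured by rapid equilibrium dialysis, giving the unbound fraction.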"}, "Liver microsomes [15]": {"tested_on": "Liver microsomes", "assay": "Drug metabolism in human liver microsomes assessed as tolyl-oxidation by mass spectrophotometry", "assay_type": "ADME, Microsome", "outline": "as §3"}, "Plasma [16]": {"tested_on": "Plasma", "assay": "Fraction unbound in rat plasma", "assay_type": "ADME, cell-free", "outline": "as §5"}}}
{"smiles": "COc1ccc(-c2csc(NC(=O)[C@H]3CCCCN3S(=O)(=O)c3ccc4c(c3)OCO4)n2)cc1", "values": [{"measurement": "EC50", "setting": "[1]", "value": 780, "unit": "nM"}, {"measurement": "Emax", "setting": "[2]", "value": 178, "unit": "%"}]}
{"smiles": "COc1ccc(-c2csc(NC(=O)[C@@H]3CCCCN3S(=O)(=O)c3ccccc3)n2)cc1", "values": [{"measurement": "EC50", "setting": "[1]", "value": "> 30000", "unit": "nM"}]}
{"smiles": "O=C(Nc1nc(-c2ccc(OC(F)(F)F)cc2)cs1)[C@H]1CCCCN1S(=O)(=O)c1ccc(OC(F)(F)F)cc1", "values": [{"measurement": "CLint scaled", "setting": "[3]", "value": 7.9, "unit": "mL/min/kg"}, {"measurement": "CLint scaled", "setting": "[4]", "value": 20.6, "unit": "mL/min/kg"}, {"measurement": "Activity", "setting": "[1]; human, cho, 0.05 h", "value": "Not Active"}]}
{"smiles": "COc1ccc(-c2csc(NC(=O)[C@H]3CCCCN3S(=O)(=O)c3ccccc3)n2)cc1", "values": [{"measurement": "EC50", "setting": "[1]", "value": 1470, "unit": "nM"}, {"measurement": "Emax", "setting": "[2]", "value": 359, "unit": "%"}]}
{"smiles": "COc1ccc(-c2csc(NC(=O)[C@H]3CCCCN3S(=O)(=O)c3ccc(C)cc3)n2)cc1", "values": [{"measurement": "Drug metabolism", "setting": "Liver microsomes [5]", "value": "Active"}, {"measurement": "inhibition", "setting": "[6]", "value": 97, "unit": "%"}, {"measurement": "CLint scaled", "setting": "[3]", "value": 18, "unit": "mL/min/kg"}, {"measurement": "Drug metabolism", "setting": "Liver microsomes [7]", "value": "Active"}, {"measurement": "EC50", "setting": "[8]", "value": "> 30000", "unit": "nM"}, {"measurement": "inhibition", "setting": "[9]", "value": 73, "unit": "%"}, {"measurement": "EC50", "setting": "[10]", "value": "> 30000", "unit": "nM"}, {"measurement": "inhibition", "setting": "[11]", "value": 54, "unit": "%"}, {"measurement": "Drug metabolism", "setting": "Liver microsomes [12]", "value": "Active"}, {"measurement": "CLint scaled", "setting": "[4]", "value": 64.7, "unit": "mL/min/kg"}, {"measurement": "inhibition", "setting": "[13]", "value": 66, "unit": "%"}, {"measurement": "Fu", "setting": "Plasma [14]", "value": 0.6, "unit": "%"}, {"measurement": "Drug metabolism", "setting": "Liver microsomes [15]", "value": "Active"}, {"measurement": "Fu", "setting": "Plasma [16]", "value": 0.7, "unit": "%"}]}
{"smiles": "COc1ccc(-c2csc(NC(=O)C3CCCCN3S(=O)(=O)c3ccccc3)n2)cc1", "note": "(racemic)", "values": [{"measurement": "EC50", "setting": "[1]", "value": 1690, "unit": "nM"}, {"measurement": "Emax", "setting": "[2]", "value": 285, "unit": "%"}]}
